Screening data from PubChem BioAssay.
Compounds with a hit are over-represented: about 3.2% of the library has one in this group of screens.
DAX1 inh-1: NR0B1 (DAX1) inhibition; actives 0.99% (n = 340,000); HEK293 Gal4-DAX1 luciferase reporter, luminescence; inhibition, % at 6.75 µM; AID 504766;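 active = inhibition above the mean over all tested compounds plus 3 SD, cut at about 4.2% in these data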;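 note: 0% = DAX1-transfected cells with DMSO and 100% = empty-vector control cells with DMSO; inhibition shows as a rise in luminescence from relieved DAX1 repression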
Target sequence (P51843 207-470 limits assumed): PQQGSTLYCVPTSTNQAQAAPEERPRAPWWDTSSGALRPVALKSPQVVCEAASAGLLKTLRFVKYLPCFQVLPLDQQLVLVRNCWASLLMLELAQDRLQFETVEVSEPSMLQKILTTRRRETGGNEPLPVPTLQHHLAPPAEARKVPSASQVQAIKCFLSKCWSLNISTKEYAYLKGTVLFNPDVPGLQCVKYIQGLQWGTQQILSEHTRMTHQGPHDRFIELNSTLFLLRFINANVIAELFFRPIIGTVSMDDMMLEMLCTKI
DAX1 inh-2: blocks DAX1 repression of SF-1 activated StAR promoter. actives 1.1% (n = 370,000). HEK293T StAR-luciferase reporter, SF-1/DAX-1 repression relief. inhibition, % at 6.8 µM. AID 652010;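 active = inhibition above the mean over all tested compounds plus 3 SD, cut at about 3.6% in these data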;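 note: 0% = DAX-1 cells with DMSO and 100% = cells lacking DAX-1 with DMSO; higher inhibition means more luminescence from relief of DAX-1 repression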
SMARCA2 act: increases SMARCA2 function in MMTV reporter cells | MG213 cells, MMTV-luciferase reporter, dexamethasone, overnight | activation, % at 9.1 µM | actives 1% (n = 370,000) | AID 652017; in the data active = activation above about 7.8%;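 note: 0% = vehicle wells and 100% = reference activator wells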
JMJD2C inh: blocks human GASC-1 demethylase activity. Q9H3R0. GST-JMJD2C(1-420) H3K9me3 demethylation, DELFIA europium. inhibition, % at 2.35 µM. actives 0.069% (n = 330,000). AID 2099;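 active = more than half of a compound's replicate wells show inhibition beyond 50%, single wells judged on their own value; inconclusive = some, but no more than half, of replicates pass 50% inhibition; inactive = no replicate passes 50% inhibition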;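 note: signal counts dimethyl H3K9 product captured on neutravidin plate; 0% = median of DMSO wells and 100% = 0.3 times that DMSO median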
NR2E3 ag-1: activates human photoreceptor nuclear receptor NR2E3; Q9Y5X4; GST-NR2E3/biotin-RetCOR TR-FRET, 1536-well; inhibition of corepressor binding, % at 4.78 µM; actives 0.12% (n = 320,000); AID 2300;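 active = percent inhibition above the cutoff of mean plus 3 SD of all tested compounds, set per screening campaign, cut at about 20% in these data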;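 note: 0% = DMSO wells and 100% = biotin wells as full block of FRET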
Target sequence (Q9Y5X4 whole entry, looked up): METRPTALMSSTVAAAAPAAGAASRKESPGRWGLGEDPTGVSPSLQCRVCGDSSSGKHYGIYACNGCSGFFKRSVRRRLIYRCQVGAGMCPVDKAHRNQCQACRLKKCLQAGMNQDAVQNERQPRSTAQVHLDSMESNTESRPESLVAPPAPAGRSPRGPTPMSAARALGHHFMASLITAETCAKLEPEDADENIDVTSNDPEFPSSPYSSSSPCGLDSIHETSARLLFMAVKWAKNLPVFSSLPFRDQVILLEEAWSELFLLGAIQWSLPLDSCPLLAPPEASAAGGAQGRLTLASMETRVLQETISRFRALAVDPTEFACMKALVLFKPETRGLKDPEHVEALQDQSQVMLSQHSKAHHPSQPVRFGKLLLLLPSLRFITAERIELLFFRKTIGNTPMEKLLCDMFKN
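Material: NR2E3–RetCOR corepressor complex / Amount: 1.35 nM GST-NR2E3 / Medium: Tris pH 7.5 / Compound: single nominal compound dose of 4.8 µM / Incubation: 5 h at 4 °C / Technique: TR-FRET, Eu(K)-anti-GST donor, streptavidin-D2 acceptor, ex 340, em 617/671 nm / Read-out basis: percent loss of FRET ratio relative to control wells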
NR2E3 ag-2: activates human NR2E3 receptor; Q9Y5X4; CHO-S Gal4-NCOR/VP16-NR2E3 two-hybrid, luciferase; AID 602229; inhibition of corepressor binding, % at 3.98 µM; actives 0.35% (n = 360,000);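 active = inhibition above the mean of all tested compounds plus 3 SD, cut at about 70% in these data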;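 note: 0% = DMSO with NR2E3 transfected cells and 100% = cells lacking NR2E3 construct; higher means lower luciferase signal from less NR2E3 corepressor binding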
SMARCA2 conf: SMARCA2 activation, confirmation screen; shares compounds with SMARCA2 act; MG213 cells, MMTV-luciferase with dexamethasone, luminescence, overnight; MG213 cells expressing E1A, Rb sequestered; DMSO wells 0%, reference activator 100%; activation, % at 9.1 µM; actives 30% (n = 3,500); AID 652260;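 active = activation above its plate's cutoff, the mean activation of tested wells plus 3 SD, cut at about 7.9% in these data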
VP16 Luc act: activates GAL4-VP16 luciferase, flagging SMARCA2 activator hits; HEK293 GAL4-VP16 pG5luc reporter, luciferase luminescence; scaled: DMSO wells 0%, SAHA wells 100%; shares compounds with SMARCA2 act; actives 41% (n = 3,500); activation, % at 9.1 µM;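 active = activation above the solvent-only control well mean plus 3 SD, averaged across control plates, cut at about 5.2% in these data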
Active calls of the source: *; u = inconclusive; x = no result shown.

SMILES | DAX1 inh-1 | DAX1 inh-2 | SMARCA2 act | JMJD2C inh | NR2E3 ag-1 | NR2E3 ag-2 | SMARCA2 conf | VP16 Luc act
O=C(c1ccc(-c2nc3ccccc3s2)s1)N1CCOCC1 | x | 2 | 4 | 35 | 5 | x | x | x
COc1ccc(S(=O)(=O)NCc2ccncc2)cc1NC(=O)c1ccccc1 | -2 | -8 | -3 | u | 2 | -1 | x | x
CCN(CC)c1ccc(NC(=O)CSc2nc3ccccc3c(=O)n2-c2ccc(C)cc2)cc1 | x | -2 | -5 | x | x | x | x | x
CCOC(=O)C1=NOC(C(=O)NCCO)(C(=O)C2CC2)C1 (stereo not drawn) | x | -1 | 1 | x | x | x | x | x
Cc1cc(O)cc(=O)n1-c1cc(Cl)cc(Cl)c1 | x | 1 | -3 | x | x | x | x | x
Cc1ccc(C(=O)NCCc2nc3ccccc3[nH]2)cc1[N+](=O)[O-] | -1 | -1 | 8.6* | 0 | -1 | 4 | -3 | -1
O=[N+]([O-])c1ccc2nc(-c3cccnc3)[nH]c2c1 | 1 | 0 | 5 | -18 | 7 | -14 | x | x
C=COC(=O)CSc1nc(-c2cccs2)ccc1C#N | 2 | 3 | 8.3* | -12 | 2 | -91 | 6 | 9.3*
O=C1CN(c2ccccc2)C(=S)N1C(=O)c1ccc(Br)cc1 | 7.7* | 2 | 8.8* | -32 | 4 | -159 | 7 | 16*
O=S(=O)(c1ccc(Br)cc1)N1CCN=C1SCc1cccnc1 | 0 | 0 | 1 | 7 | -2 | -12 | x | x
CN(C)c1ccc(CNn2cnnc2SCC(=O)NC(C)(C)C)cc1 | -1 | 0 | -3 | 7 | 1 | 0 | x | x
CCOc1c(Br)cc(CNc2ccc(N3CCN(C(C)=O)CC3)cc2)cc1OC | 0 | -2 | -2 | -2 | -1 | -4 | x | x
COc1ccc(-c2cc3ccc(OCC(C)=O)cc3oc2=O)cc1OC | 0 | 3 | 6 | -12 | 1 | -56 | x | x
O=S1(=O)c2c(cccc2N2CCC[C@@H]2CO)OCCCN1C1CC1 | x | -1 | 0 | x | x | x | x | x
COC(=O)C1CCCN(C(=O)C(Cc2ccc3c(c2)OCO3)NC(C)=O)C1 (stereo not drawn) | x | 0 | 16* | x | x | x | 3 | -1
CC(=Nc1ccccc1)C1=C(O)CC(C)(C)CC1=O | 2 | 0 | -1 | -5 | 1 | -6 | x | x
CCOc1ccc(NC(=O)c2cnsn2)cc1 | 0 | 2 | 8.1* | 3 | 4 | -136 | 14* | 5
CC(=O)Nc1ccc(C(=O)OCC(=O)N2CCCC2=O)cc1 | 0 | 0 | 8.9* | -8 | x | -14 | 0 | 1
CC(=O)N[C@@H]1C[C@@H]2O[C@@H](CO)CC[C@@H]2O[C@@H]1CCc1ccc(C#CC2(O)CCCC2)cc1 | x | -1 | 2 | x | x | x | x | x
Cc1ccc(NC(=O)c2ccccc2Cl)c(Cl)c1 | 1 | 1 | 13* | -2 | 3 | -67 | 11* | 5.5*
O=S1(=O)CC2c3ccccc3CN2CN1CCc1ccccc1 (stereo not drawn) | x | 0 | -2 | x | x | x | x | x
Cc1cc(NC(=O)C(=O)NCCN2CCN(C(=O)c3cccs3)CC2)ccc1Br | 0 | 0 | -4 | 160 | -1 | 10 | x | x
CC(=O)c1ccc(NC(=O)/C(Cl)=C/c2ccccc2)cc1 | 2 | 3 | 9.7* | 0 | 4 | -64 | 13* | 12*
CN(C)c1ccc(-c2csc(C(O)c3ccc(F)cc3)n2)cc1 (stereo not drawn) | x | 3 | 4 | x | x | -124 | x | x
COc1ccc(Cn2cc(C(=O)c3ccccc3)c(=O)c3cc(OC)ccc32)cc1 | -1 | -1 | 8.9* | -3 | 2 | 11 | -2 | 0
SMILES | DAX1 inh-1 | DAX1 inh-2 | SMARCA2 act | JMJD2C inh | NR2E3 ag-1 | NR2E3 ag-2 | SMARCA2 conf | VP16 Luc act
CCOC(=O)c1sc(=NC(=O)c2cccc(C)c2)n(C)c1C | 1 | 3.8* | 13* | 4 | 4 | -48 | 5 | 5.9*
COc1ccc(NC(=S)NC(=O)/C=C/c2ccccc2)cc1 | -1 | 0 | 1 | -7 | 0 | 10 | x | x
COC(=O)c1cc(C(=O)OC)cc(-n2c(C)cc(C(=O)COC(=O)CNS(=O)(=O)c3ccc(C)cc3)c2C)c1 | 0 | 0 | 8.0* | 1 | -3 | -23 | -1 | -1
Cc1cc(C)n(-c2nc3ccccc3s2)n1 | 0 | 0 | 3 | -17 | -3 | -15 | x | x
N/C(=N\C(=O)OCc1ccccc1)N(Cc1ccccc1)C(C#CC1=CCCCC1)Cc1ccccc1 (stereo not drawn) | x | 0 | -4 | x | x | x | x | x
O=C(Nc1cccc(Cl)c1)Nc1cccc(C(=O)O)c1 | x | 1 | 14* | -41 | 1 | -90 | 7.9* | 4
C[C@H]1COc2cc(N3CCC[C@H]3CO)ccc2S(=O)(=O)N1 | x | 2 | 10* | x | x | 21 | -3 | 0
O=c1c2ccccc2sc2c(CO)ccc(NCCN3CCCCC3)c12 | -1 | 0 | 8.6* | x | x | -21 | 29* | -1
COc1ccc(-c2ccc(-c3noc(-c4ccccc4)n3)c(OC)n2)cc1 | 0 | 0 | 12* | 6 | 0 | -23 | 2 | 2
O=C(Nc1ccccc1)c1ccc(NCC2CCCO2)c([N+](=O)[O-])c1 (stereo not drawn) | 0 | 0 | 8.8* | 19 | -2 | -43 | 2 | 4
C=COCCNC(=O)Nc1ccc(Cl)c(Cl)c1 | -1 | 0 | 8.2* | -2 | 4 | 8 | 1 | 2
COc1ccc(OC)c(/C=C2\Oc3cc(OCC(=O)N4CCC[C@H]4C(=O)O)ccc3C2=O)c1 | 4 | x | x | -1 | -4 | 6 | x | x
CC(C)C(=O)Nc1ccc(C(=O)N/N=C/c2cc(Br)cc(Br)c2O)cc1 | -1 | 0 | 11* | 18 | -1 | -19 | -2 | -1
CCCCCc1ccc(-c2cn(Cc3ccc(C(=O)c4ccccc4)cc3)nn2)cc1 | 1 | 0 | 0 | 3 | -5 | -14 | x | x
O=[N+]([O-])c1cccc(CSc2nnc3ccccn23)c1 | 4 | 1 | 4 | -4 | 0 | 16 | x | x
O=C(NCCc1c[nH]c2ccccc12)OCc1cn(Cc2cc(F)ccc2F)nn1 | x | -1 | 0 | x | x | x | x | x
COc1ccc(-c2noc(C3CCCN(C(=O)Nc4cccc(C)c4)C3)n2)cc1 (stereo not drawn) | x | 3 | -5 | x | x | x | x | x
